# High-throughput results from PubChem BioAssay.
# Shown are actives, neighbours in structure and some others; about 1.6% of the full set was active somewhere.
# Cardio protect: modulators protecting cardiomyocytes from myocardial damage | H9c2 cardiomyocytes, H2O2 injury protection, ATPLite, 2 h | protection from H2O2 cell death, % at 20 µM | actives 0.63% (n = 360,000) | AID 588492;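 active = compounds giving at least 50% protection of heart cells from peroxide-induced death in the single-dose screen, raw or plate-pattern-corrected value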;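 note: 0% = DMSO wells with peroxide and 100% = DMSO wells without peroxide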
# ASAP1 GAP inh: inhibitors of human ASAP1 ArfGAP activity; inhibition, % at 16.5 µM; actives 0.19% (n = 360,000); ASAP1-stimulated ARF1 GTP hydrolysis, GDP FP detection; Q9ULH1; in the data active = inhibition above about 25%;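 note: 0% = vehicle with enzyme and substrate and 100% = no enzyme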
# Target sequence (Q9ULH1 325-724 limits assumed): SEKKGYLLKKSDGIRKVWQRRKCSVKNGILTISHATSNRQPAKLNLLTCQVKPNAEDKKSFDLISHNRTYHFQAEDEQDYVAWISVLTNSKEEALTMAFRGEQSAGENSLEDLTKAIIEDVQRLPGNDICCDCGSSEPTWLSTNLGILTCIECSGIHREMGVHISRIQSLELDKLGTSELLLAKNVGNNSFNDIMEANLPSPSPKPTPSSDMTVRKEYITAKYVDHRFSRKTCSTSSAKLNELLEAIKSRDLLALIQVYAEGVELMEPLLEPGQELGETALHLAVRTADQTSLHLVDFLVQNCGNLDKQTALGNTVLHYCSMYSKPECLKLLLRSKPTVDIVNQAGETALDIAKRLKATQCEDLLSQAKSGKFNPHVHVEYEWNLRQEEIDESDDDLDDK
# Neddyl block: blocks human cullin neddylation. P61081+Q13564. TR-FRET cullin neddylation, biochemical. inhibition, % at 25 µM. actives 0.58% (n = 360,000). AID 651699; in the data active = inhibition above about 36%
# ARFGAP1 inhibitor: inhibitors of rat ARFGAP1; Arfgap1-stimulated ARF1 GTP hydrolysis, GDP FP detection; actives 0.26% (n = 360,000); inhibition, % at 16.5 µM;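 active = inhibition above a per-plate limit, mean inhibition of low control wells plus 3 SD, cut at about 25% in these data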;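 note: 0% = DMSO wells with enzyme and 100% = wells lacking Arfgap1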
#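 Material: truncated rat Arfgap1 GAP domain; Incubation: compound-enzyme preincubation 20 min, reaction 120 min, detection 60 min, 25 °C; Read-out: percent inhibition of Arfgap1-stimulated GTP hydrolysis; Technique: FP, GDP Alexa 633 tracer displaced from anti-GDP antibody, 620/688 nm; Controls: No-Arfgap1 wells (100%) versus DMSO full-reaction wells (0%); Replication: single well per compound.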
# Neddyl conf: cullin neddylation inhibition, confirmation | shares compounds with Neddyl block | TR-FRET cullin neddylation biochemical assay | calls only at 25 µM | actives 13% (n = 1,800); in the data active = inhibition above about 40%;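 note: neddylation substrate is the cullin 1 ring ligase complex with SKP2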
# * = called active by the depositor; i = inactive; . = no result given; + = active, no number.
SMILES,Cardio protect,ASAP1 GAP inh,Neddyl block,ARFGAP1 inhibitor,Neddyl conf
CCNC(=O)C1CCCN(Cc2cc(-c3ccccc3)on2)CC1 (stereo not drawn),9,-7,7,8,.
Cc1cccc(-n2ncc3c(NC(C)C)ncnc32)c1,-11,15,39*,0,i
CC(=O)N1C[C@H]2CON(C)[C@H]2C[C@H]1c1ccccc1,3,11,3,10,.
CCN(CC(=O)Nc1ccc(NC(C)=O)cc1)C(=O)/C=C/c1cn(-c2ccccc2)nc1-c1cccs1,46,12,50*,18,.
CN1C(=O)N(CC(=O)Nc2cccc(S(=O)(=O)N(C)c3ccccc3)c2)C(=O)C12CCCCC2,-5,-4,2,3,.
Cc1cccc(CN2CCN([C@H]3CS(=O)(=O)N[C@@H]3COCc3ccccc3)CC2)c1,0,-8,10,-1,.
Cc1ccc(S(=O)(=O)N(C(=O)c2ccncc2)c2ccc(OC(=O)c3ccncc3)cc2)c(C)c1,32,-2,-6,1,.
COCCN1C[C@@H](CO)O[C@@H](n2cnc3c(N(C)C)ncnc32)C1,3,-5,10,8,.
N#Cc1c[nH]n2c(=O)c3c(nc12)CCC3,3,-7,7,-2,.
COc1ccc(C(=O)Nc2ccc(NC(=O)c3ccccc3)cc2)cc1S(=O)(=O)N1CCOCC1,1,0,41*,4,i
CCc1ccc2nc(N3CCN(C)CC3)c(C#N)cc2c1,8,-5,43*,-3,i
CCC(=O)N1CCC(C)(C(=O)Nc2nccc3ccccc23)C1 (stereo not drawn),0,10,2,-11,.
O=c1cc(Cc2nnc(SCc3ccccc3)n2-c2ccc(Cl)cc2)[nH]c(=O)[nH]1,-7,-2,0,-3,.
COc1ccc(Cl)cc1NC(=O)Cn1nnc(C(=O)NCc2ccc3c(c2)OCO3)c1N,-20,-10,69*,4,i
CCN(CC)C(=O)C1=C(C)N(CCCN2CCCC2=O)C(=O)C(CC(=O)NCCN2CCOCC2)C1 (stereo not drawn),1,6,10,1,.
Cc1cc(N/C(=N/S(=O)(=O)c2ccc(F)cc2)c2ccccc2)n(-c2ccccc2)n1,-2,-3,52*,0,i
Cc1ccc(O)c(/C=N/NC(=O)CN2CCCC2)c1,43,3,46*,-5,i
O=C1CS/C(=N\N=C\c2ccco2)N1c1ccccc1,13,-1,42*,-6,i
O=C(O)COc1ccc(/C=N/n2c(COc3ccccc3)nc3ccccc3c2=O)cc1,-2,3,3,-10,.
CNC(=O)N(O)C1N(C)C(=O)N(Cc2ccccc2)C1(C)C (stereo not drawn),1,8,-3,6,.
N#C/C(=C\Nc1ccc2c(c1)OCCO2)c1nc(-c2ccccc2)cs1,-10,6,11,0,.
COc1ccc(-c2nn(-c3ccccc3)cc2C2CC(c3cccs3)=NN2C(=O)CCC(=O)O)cc1 (stereo not drawn),-1,-21,46*,4,i
Cn1c2ccccc2c2cc(/C=C(\NC(=O)c3ccccc3)C(=O)O)ccc21,2,11,9,2,.
Cc1cc(C)nc(N/N=C/c2cc3c(cc2[N+](=O)[O-])OCO3)n1,33,2,-19,-6,.
Cc1c(OC(C)C(=O)NCCN2CCOCC2)ccc2c3c(c(=O)oc12)CCCC3 (stereo not drawn),3,-8,41*,-3,.
SMILES,Cardio protect,ASAP1 GAP inh,Neddyl block,ARFGAP1 inhibitor,Neddyl conf
CCOC(=O)/C=c1\s/c(=C\c2ccc3c(c2)OCCO3)c(=O)n1CC(=O)NCC1CCCO1 (stereo not drawn),21,9,43*,-2,i
COc1ccc(N=Cc2cc(Cl)ccc2O)cc1Cl,72*,-7,7,-1,.
COCCn1cc(C(=O)N2CCCC(C)C2)c2c3ccccc3n(C)c2c1=O (stereo not drawn),6,16,42*,-4,i
O=C(Cn1c(=O)oc2cccnc21)Nc1ccc(C(F)(F)F)cc1,-5,-1,40*,-2,i
CC(C)C[C@H]1COc2cccc(N3CCCC3)c2S(=O)(=O)N1,.,7,.,14,.
Cn1cc(-c2coc3c(C(=O)NCc4ccco4)cccc23)cn1,3,.,10,.,.
COc1cc2ccnc(C=NO)c2cc1OC,16,1,41*,11,i
CC(C)=CCC/C(C)=C/CC/C(C)=C/CC/C(C)=C/CC1=C(C)C(=O)c2ccccc2C1=O,-24,-2,-5,2,.
O=C(c1ccc(Br)o1)N1CCN(c2ccc3nnc(-c4ccc(F)cc4)n3n2)CC1,52*,3,4,17,.
